Test results: ChEMBL document CHEMBL4376814, “Novel cyclin-dependent kinase 9 (CDK9) inhibitor with suppression of cancer stemness activity against non-small-cell lung cancer” (Eur J Med Chem, 2019)
Active and inactive are the calls of the source. The calls are words filed in the database; no cut-off is given here.

Legend:
[1] = molecular target: Serine/threonine-protein kinase pim-2 (Homo sapiens) (UniProt Q9P1W9); assay: Inhibition of recombinant human Pim-2 (2 to end residues) at 1 uM using RSRHSSYPAGT as substrate measured after 40 mins in presence of [gamma33P]ATP by scintillation counting method relative to control
[2] = tested on: A549; assay: Downregulation of cyclin T1 expression in human A549 cells at 0.25 to 1 uM after 24 hrs by Western blot analysis; type: functional, cell-based
Procedure, shortened: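 A549 and H1299 cells treated for 24 h with serial dilutions alongside a DMSO control. Protein extracts resolved and immunoblotted.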

[3] = molecular target: Mitogen-activated protein kinase 12 (Homo sapiens) (UniProt P53778); assay: Inhibition of recombinant full-length human SAPK3 at 1 uM using myelin basic protein as substrate measured after 40 mins in presence of [gamma33P]ATP by scintillation counting method relative to control
[4] = species on record: Homo sapiens; assay: Inhibition of recombinant human ARAF Y301D/Y302D mutant (273 to end residues) at 1 uM using myelin basic protein as substrate measured after 40 mins in presence of [gamma33P]ATP by scintillation counting method relative to control
[5] = molecular target: Cyclin-dependent kinase 2/cyclin E1 (Homo sapiens) (UniProt P24864+P24941); assay: Inhibition of recombinant full-length human CDK2/cyclinE at 1 uM using Histone H1 as substrate measured after 40 mins in presence of [gamma33P]ATP by scintillation counting method relative to control; type: protein-complex assay
[6] = tested on: PI3-kinase p110-alpha/p85-alpha (Homo sapiens), P27986+P42336 [H1047R]; assay: Inhibition of recombinant full-length human PI3K p110alpha/p85alpha H1047R mutant at 1 uM using phosphatidylinositol-4, 5-bisphosphate as substrate measured after 40 mins by fluorescence assay relative to control
[7] = molecular target: Mitogen-activated protein kinase 1 (Homo sapiens) (UniProt P28482); assay: Inhibition of recombinant full-length human MAPK2 at 1 uM using MBP as substrate measured after 40 mins in presence of [gamma33P]ATP by scintillation counting method relative to control
[8] = molecular target: Serine/threonine-protein kinase pim-1 (Homo sapiens) (UniProt P11309); assay: Inhibition of recombinant full-length human Pim-1 at 1 uM using KKRNRTLTV as substrate measured after 40 mins in presence of [gamma33P]ATP by scintillation counting method relative to control
[9] = tested on: NCI-H1299; assay: Induction of apoptosis in human H1299 cells assessed as late apoptotic cells at 1 uM after 48 hrs by AnnexinV-FITC/PI staining-based flow cytometric analysis (reference value: 1.77%); type: functional
[10] = molecular target: Dual specificity tyrosine-phosphorylation-regulated kinase 1B (Homo sapiens) (UniProt Q9Y463); assay: Inhibition of recombinant full-length human DYRK1B at 1 uM using RRRFRPASPLRGPPK as substrate measured after 40 mins in presence of [gamma33P]ATP by scintillation counting method relative to control
[11] = molecular target: CDK4/Cyclin D3 (Homo sapiens, UniProt P11802); assay: Inhibition of recombinant full-length human CDK4/cyclinD3 using Rb fragment as substrate measured after 40 mins in presence of [gamma33P]ATP by scintillation counting method; type: protein-complex assay
[12] = molecular target: Serine/threonine-protein kinase Nek7 (Homo sapiens) (UniProt Q8TDX7); assay: Inhibition of recombinant human NEK7 (2 to end residues) at 1 uM using FLAKSFGSPNRAY as substrate measured after 40 mins in presence of [gamma33P]ATP by scintillation counting method relative to control
[13] = molecular target: Tyrosine-protein kinase JAK3 (Homo sapiens) (UniProt P52333); assay: Inhibition of recombinant human JAK3 (781 to end residues) at 1 uM using GGEEEEYFELVKKKK as substrate measured after 40 mins in presence of [gamma33P]ATP by scintillation counting method relative to control
[14] = molecular target: Fibroblast growth factor receptor 1 (Homo sapiens) (UniProt P11362); assay: Inhibition of recombinant human FGFR1 (456 to 765 residues) at 1 uM using KKKSPGEYVNIEFG as substrate measured after 40 mins in presence of [gamma33P]ATP by scintillation counting method relative to control
[15] = molecular target: Ephrin type-A receptor 4 (Homo sapiens) (UniProt P54764); assay: Inhibition of recombinant human EphA4 (601 to 892 residues) at 1 uM using poly(Glu, Tyr) 4:1 as substrate measured after 40 mins in presence of [gamma33P]ATP by scintillation counting method relative to control
Procedure, shortened: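 Single-point inhibition at 1 µM was measured in the Eurofins KinaseProfiler panel. Values are the mean of two independent experiments.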

[16] = tested on: Serine/threonine-protein kinase B-raf (Homo sapiens), P15056 [V600E]; assay: Inhibition of recombinant human BRAF V599E mutant (416 to end residues) at 1 uM using myelin basic protein as substrate measured after 40 mins in presence of [gamma33P]ATP by scintillation counting method relative to control
[17] = molecular target: Platelet-derived growth factor receptor beta (Homo sapiens) (UniProt P09619); assay: Inhibition of recombinant human PDGFRbeta (557 to end residues) at 1 uM using poly[Glu:Tyr] (4:1) as substrate measured after 40 mins in presence of [gamma33P]ATP by scintillation counting method relative to control
[18] = tested on: A549; assay: Induction of apoptosis in human A549 cells assessed as necrotic cells at 1 uM after 48 hrs by AnnexinV-FITC/PI staining-based flow cytometric analysis (reference value: 0.664%); type: functional
[19] = molecular target: Tyrosine-protein kinase Fer (Homo sapiens) (UniProt P16591); assay: Inhibition of recombinant human FER (541 to end residues) at 1 uM using KKKSPGEYVNIEFG as substrate measured after 40 mins in presence of [gamma33P]ATP by scintillation counting method relative to control
[20] = molecular target: Cyclin-dependent kinase-like 2 (Homo sapiens) (UniProt Q92772); assay: Inhibition of human CDKL2 at 1 uM at 1 uM by radiometric method relative to control
Procedure, shortened: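 Percent inhibition of kinase activity at a single compound concentration, measured by the outsourced Eurofins KinaseProfiler panel. Values are the mean of two independent experiments.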

[21] = molecular target: CDC7/Cyclin B1 (Homo sapiens) (UniProt P14635+O00311); assay: Inhibition of recombinant full-length human CDC7/cyclinB1 at 1 uM using Histone H1 as substrate measured after 120 mins in presence of [gamma33P]ATP by scintillation counting method relative to control; type: protein-complex assay
[22] = molecular target: Fibroblast growth factor receptor 2 (Homo sapiens) (UniProt P21802); assay: Inhibition of recombinant human FGFR2 (456 to 770 residues) at 1 uM using poly(Glu, Tyr) 4:1 as substrate measured after 40 mins in presence of [gamma33P]ATP by scintillation counting method relative to control
[23] = molecular target: Serine/threonine-protein kinase 17A (Homo sapiens) (UniProt Q9UEE5); assay: Inhibition of recombinant full-length human DRAK1 at 1 uM using KKLNRTLSFAEPG as substrate measured after 40 mins in presence of [gamma33P]ATP by scintillation counting method relative to control

Fibroblast growth factor receptor 2 (Homo sapiens), sequence (P21802 22-821 limits assumed): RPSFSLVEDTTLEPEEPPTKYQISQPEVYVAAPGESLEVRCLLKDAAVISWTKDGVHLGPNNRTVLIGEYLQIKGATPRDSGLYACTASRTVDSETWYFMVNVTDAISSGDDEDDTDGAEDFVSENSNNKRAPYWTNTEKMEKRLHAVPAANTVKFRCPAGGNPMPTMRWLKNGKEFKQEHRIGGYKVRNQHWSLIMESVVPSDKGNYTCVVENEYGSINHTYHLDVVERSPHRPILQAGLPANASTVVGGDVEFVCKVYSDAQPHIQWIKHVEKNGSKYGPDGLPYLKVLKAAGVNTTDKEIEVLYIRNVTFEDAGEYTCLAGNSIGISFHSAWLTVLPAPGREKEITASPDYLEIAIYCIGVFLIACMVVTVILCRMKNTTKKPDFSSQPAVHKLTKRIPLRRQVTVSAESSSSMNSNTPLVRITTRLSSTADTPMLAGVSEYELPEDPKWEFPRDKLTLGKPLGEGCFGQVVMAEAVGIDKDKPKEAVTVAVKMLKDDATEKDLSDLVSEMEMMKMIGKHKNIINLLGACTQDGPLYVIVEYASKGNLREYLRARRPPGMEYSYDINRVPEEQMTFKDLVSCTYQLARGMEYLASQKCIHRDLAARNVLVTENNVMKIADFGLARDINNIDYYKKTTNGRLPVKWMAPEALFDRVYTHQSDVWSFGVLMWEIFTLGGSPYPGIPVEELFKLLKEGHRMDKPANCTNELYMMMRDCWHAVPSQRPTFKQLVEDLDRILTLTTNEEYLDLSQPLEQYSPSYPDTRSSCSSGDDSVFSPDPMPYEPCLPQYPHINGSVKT
Platelet-derived growth factor receptor beta (Homo sapiens), sequence (P09619 whole entry): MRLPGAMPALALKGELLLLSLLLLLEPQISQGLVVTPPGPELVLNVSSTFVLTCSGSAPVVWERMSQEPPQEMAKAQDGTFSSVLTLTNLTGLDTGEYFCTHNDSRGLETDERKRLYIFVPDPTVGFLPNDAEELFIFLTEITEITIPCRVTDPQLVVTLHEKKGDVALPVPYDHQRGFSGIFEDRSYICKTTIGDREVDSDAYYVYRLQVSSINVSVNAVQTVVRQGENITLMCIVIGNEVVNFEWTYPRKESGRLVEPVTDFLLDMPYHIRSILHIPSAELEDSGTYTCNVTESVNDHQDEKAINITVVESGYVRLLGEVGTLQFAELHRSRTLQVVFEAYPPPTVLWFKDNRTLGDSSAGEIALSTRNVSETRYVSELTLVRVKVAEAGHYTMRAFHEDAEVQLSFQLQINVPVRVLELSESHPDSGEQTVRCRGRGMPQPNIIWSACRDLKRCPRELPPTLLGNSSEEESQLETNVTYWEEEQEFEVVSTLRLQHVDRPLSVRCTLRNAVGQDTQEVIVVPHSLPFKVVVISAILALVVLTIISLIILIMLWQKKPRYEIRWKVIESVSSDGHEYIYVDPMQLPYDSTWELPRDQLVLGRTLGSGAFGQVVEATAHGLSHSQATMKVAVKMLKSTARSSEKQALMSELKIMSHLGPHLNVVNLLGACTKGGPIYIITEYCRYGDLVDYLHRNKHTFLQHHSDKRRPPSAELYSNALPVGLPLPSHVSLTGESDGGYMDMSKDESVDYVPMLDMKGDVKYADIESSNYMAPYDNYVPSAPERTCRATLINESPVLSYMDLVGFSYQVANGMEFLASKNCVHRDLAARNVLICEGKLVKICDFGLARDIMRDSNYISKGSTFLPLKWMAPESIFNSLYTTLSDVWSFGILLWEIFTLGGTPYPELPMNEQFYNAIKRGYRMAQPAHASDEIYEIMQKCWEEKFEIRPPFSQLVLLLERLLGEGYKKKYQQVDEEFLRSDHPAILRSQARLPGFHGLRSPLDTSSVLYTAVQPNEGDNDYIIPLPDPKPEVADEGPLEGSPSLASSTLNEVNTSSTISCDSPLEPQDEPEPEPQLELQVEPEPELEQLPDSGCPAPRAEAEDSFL
Mitogen-activated protein kinase 1 (Homo sapiens), sequence (P28482 whole entry): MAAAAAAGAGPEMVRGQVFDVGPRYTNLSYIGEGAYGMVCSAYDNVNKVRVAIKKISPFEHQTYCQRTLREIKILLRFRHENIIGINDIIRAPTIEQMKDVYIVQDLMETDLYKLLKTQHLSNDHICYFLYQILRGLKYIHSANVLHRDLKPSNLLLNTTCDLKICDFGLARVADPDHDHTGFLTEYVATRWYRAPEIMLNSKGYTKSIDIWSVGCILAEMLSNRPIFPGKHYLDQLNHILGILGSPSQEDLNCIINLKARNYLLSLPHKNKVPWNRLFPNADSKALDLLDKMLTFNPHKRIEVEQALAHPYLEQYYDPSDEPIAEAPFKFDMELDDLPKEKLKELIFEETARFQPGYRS
Tyrosine-protein kinase JAK3 (Homo sapiens), sequence (P52333 whole entry, the tested form may be a part): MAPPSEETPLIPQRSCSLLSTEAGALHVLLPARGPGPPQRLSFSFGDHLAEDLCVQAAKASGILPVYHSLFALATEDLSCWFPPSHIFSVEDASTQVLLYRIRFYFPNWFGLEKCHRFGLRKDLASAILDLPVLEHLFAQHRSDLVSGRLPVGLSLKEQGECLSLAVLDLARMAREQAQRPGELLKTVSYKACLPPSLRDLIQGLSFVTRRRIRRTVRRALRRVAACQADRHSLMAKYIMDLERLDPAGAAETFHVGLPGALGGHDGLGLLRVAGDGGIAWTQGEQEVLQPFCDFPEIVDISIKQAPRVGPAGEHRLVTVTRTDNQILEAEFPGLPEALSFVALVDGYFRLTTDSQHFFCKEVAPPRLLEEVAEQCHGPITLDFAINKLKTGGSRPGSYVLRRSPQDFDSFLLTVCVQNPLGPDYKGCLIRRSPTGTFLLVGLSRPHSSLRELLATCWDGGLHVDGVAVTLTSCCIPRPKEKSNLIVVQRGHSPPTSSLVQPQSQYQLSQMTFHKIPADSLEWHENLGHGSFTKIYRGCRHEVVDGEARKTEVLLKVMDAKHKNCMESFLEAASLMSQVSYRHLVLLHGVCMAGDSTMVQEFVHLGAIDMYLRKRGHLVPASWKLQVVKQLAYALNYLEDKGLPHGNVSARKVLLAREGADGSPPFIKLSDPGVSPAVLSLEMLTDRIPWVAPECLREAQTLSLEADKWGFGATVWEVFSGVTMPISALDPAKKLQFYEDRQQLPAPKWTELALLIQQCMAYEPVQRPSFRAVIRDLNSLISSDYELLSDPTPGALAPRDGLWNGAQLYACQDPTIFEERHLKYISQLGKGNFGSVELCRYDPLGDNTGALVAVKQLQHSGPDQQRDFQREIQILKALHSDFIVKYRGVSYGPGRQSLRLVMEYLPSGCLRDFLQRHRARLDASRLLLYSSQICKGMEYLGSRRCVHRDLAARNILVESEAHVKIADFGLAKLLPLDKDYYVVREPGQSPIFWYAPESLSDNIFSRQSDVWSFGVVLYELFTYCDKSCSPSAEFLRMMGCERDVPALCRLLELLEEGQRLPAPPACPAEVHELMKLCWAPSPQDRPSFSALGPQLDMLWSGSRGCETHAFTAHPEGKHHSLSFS
Dual specificity tyrosine-phosphorylation-regulated kinase 1B (Homo sapiens), sequence (Q9Y463 whole entry, looked up, the tested form may be a part): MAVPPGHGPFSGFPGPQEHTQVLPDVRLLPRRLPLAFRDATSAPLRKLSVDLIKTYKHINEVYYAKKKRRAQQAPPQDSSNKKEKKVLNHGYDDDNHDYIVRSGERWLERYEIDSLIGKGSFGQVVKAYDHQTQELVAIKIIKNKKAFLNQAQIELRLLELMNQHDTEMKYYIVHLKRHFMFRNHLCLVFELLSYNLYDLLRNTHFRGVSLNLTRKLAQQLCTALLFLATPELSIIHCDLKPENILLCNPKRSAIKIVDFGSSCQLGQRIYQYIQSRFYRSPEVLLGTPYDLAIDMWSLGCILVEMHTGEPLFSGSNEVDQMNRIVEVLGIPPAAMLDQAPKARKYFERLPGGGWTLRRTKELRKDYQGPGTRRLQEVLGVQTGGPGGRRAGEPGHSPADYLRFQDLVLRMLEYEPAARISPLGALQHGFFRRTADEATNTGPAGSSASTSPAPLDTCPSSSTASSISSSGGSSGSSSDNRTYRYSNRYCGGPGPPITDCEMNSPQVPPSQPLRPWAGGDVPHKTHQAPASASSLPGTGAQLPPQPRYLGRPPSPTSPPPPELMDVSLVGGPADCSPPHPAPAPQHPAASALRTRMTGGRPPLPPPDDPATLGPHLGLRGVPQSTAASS
Tyrosine-protein kinase Fer (Homo sapiens), sequence (P16591 whole entry, looked up): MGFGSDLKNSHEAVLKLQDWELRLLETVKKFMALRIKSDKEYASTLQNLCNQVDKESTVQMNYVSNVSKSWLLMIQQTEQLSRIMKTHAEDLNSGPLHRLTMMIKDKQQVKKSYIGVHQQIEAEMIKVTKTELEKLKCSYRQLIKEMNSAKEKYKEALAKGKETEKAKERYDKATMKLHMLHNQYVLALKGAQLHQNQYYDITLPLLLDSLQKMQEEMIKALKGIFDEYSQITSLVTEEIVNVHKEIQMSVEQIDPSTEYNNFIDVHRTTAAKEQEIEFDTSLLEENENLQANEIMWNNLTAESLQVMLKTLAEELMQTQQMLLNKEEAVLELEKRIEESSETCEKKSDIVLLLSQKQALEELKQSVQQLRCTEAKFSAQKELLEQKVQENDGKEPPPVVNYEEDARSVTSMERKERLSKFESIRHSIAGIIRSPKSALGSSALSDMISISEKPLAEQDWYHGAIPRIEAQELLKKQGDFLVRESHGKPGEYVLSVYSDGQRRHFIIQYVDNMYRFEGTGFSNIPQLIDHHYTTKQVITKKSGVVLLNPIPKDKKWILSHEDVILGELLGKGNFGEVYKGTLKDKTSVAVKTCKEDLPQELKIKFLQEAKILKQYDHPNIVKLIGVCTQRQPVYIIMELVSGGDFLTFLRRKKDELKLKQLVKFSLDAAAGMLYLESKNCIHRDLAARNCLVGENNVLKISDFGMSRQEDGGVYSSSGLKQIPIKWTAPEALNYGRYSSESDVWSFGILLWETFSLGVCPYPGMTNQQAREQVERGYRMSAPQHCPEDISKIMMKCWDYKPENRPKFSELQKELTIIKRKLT

CN(C)C(=O)c1cc2cnc(Nc3ccc(NC(=O)CCCCCCCN=C=S)cc3)nc2n1C1CCCC1
inhibition [1]: -1% | Activity [2]: Active | inhibition [3]: 4% | inhibition [4]: -1% | inhibition [5]: 75% | inhibition [6]: 2% | inhibition [7]: 7% | inhibition [8]: 8% | Activity [9]: 4.51% | inhibition [10]: 0% | IC50 [11]: 148 nM | inhibition [12]: -6% | inhibition [13]: 83% | inhibition [14]: 72% | inhibition [15]: 1% | inhibition [16]: 31% | inhibition [17]: 2% | Activity [18]: 7.76% | inhibition [19]: 7% | inhibition [20]: 57% | inhibition [21]: 75% | inhibition [22]: 27% | inhibition [23]: 22%
